Experimental data pooled from the literature.
Lines come from different studies, so protocols differ.
Target: Casein kinase I isoform gamma-2 (CSNK1G2, Homo sapiens, UniProt P78368)

| SMILES | observed | mode | technique | tested at | measurement | result |
| --- | --- | --- | --- | --- | --- | --- |
| Nc1ncc(-c2nc(N3CCOCC3)nc(N3CCOCC3)n2)c(C(F)F)n1 | binding | – | competition with immobilised ligand | 10 µM | remaining binding | 85% |
| Cn1cc(-c2cc(F)cc(N3CCn4c(cc5c4CCCC5)C3=O)c2CO)cc(Nc2ccc(N3CCN(C4COC4)CC3)cn2)c1=O | enzyme activity | inhibitor | – | 0.1 µM | inhibition | 7% |
| COc1cc(Nc2ncc(F)c(Nc3ccc4c(n3)NC(=O)C(C)(C)O4)n2)cc(OC)c1OC | binding | – | competition with immobilised ligand | 10 µM | inhibition | 0% |
| Cn1cncc1[C@@](O)(COc1ccc(C#N)cc1-c1ccc(OC(F)(F)F)cc1)c1ccc(C#N)cc1 | cell-free assay | – | competition with immobilised ligand | 1 µM | remaining binding | 64% |
| Cn1cc(-c2cccc(N3CCc4c(sc5c4CC(C)(C)C5)C3=O)c2CO)cc(Nc2ccncn2)c1=O | enzyme activity | inhibitor | – | 1 µM | inhibition | 6% |
| CC(C)(C)c1cc(C=C(C#N)C#N)cc(Br)c1O | enzyme activity | inhibitor | – | 0.5 µM | remaining activity | 100% |
| Cc1nn(C)cc1-c1nc2c(N3CCN(Cc4ccc(Cl)cc4)CC3)c(Cl)cnc2[nH]1 | binding | – | competition with immobilised ligand | 1 µM | remaining binding | 96% |
| O=c1[nH]c2ccccc2n1C1CCN(Cc2ccc(-c3[nH]c4cc5ncnc5cc4nc3-c3ccccc3)cc2)CC1 | cell-free assay | – | – | 0.5 µM | remaining signal | 101% |
| COc1ncccc1-c1cnn2ccc(N3CCN(C(=O)OC(C)C)CC3)nc12 | binding | – | competition with immobilised ligand | 1 µM | remaining binding | 100% |
